According to the EternaBench riboswitch data:

Test system: MS2 coat protein
Test: apparent Kd, MS2 coat protein; higher = weaker binding; RNA-MaP array; FMN 200 µM where present
Outline: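 Green signal was scaled to red-channel RNA signal and control-cluster median Fmax, and the apparent Kd was taken as the median of filtered per-cluster binding-curve fits. The binding series used SNAP-549-labelled MS2 coat protein from 0.7 or 1.5 nM, doubling to 3 µM, on designs transcribed by stalled E. coli RNA polymerase on Illumina sequencing-chip clusters. Each series ran without and then with constant ligand in 100 mM Tris-HCl pH 7.5, 80 mM KCl, 4 mM MgCl2, BSA, DTT, yeast tRNA and Tween-20.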

[1] = designed as: OFF switch for flavin mononucleotide, no ligand
[2] = ligand present: flavin mononucleotide, designed as: OFF switch for flavin mononucleotide
[3] = designed as: ON switch for flavin mononucleotide, no ligand
[4] = ligand present: flavin mononucleotide, designed as: ON switch for flavin mononucleotide

UUACUGUAAUAGAAGGGUAUUUGGGUUUUACAUGAGGAUCACCCAUGUUUUAUAGGAUAUGUUUAUAGUUUUUAAUCAAGUUUA
apparent Kd [1]: 91.1 nM | apparent Kd [2]: 68.7 nM

UUAGCAACAUGAGGAUCACCCAUGUAGGAUAUCGCUAUUGUAAUCAUGAAACAUGAUUACAAUAGCGAGAAGGACAUAUGCUCC
apparent Kd [1]: 7.17 nM | apparent Kd [2]: 10.6 nM

UUAGCAACAUGAGGAUCACCCAUGUAGGAUAUCGCUAUUGUAAUCAUGAAACAUGAUUACAAUAGCGAGAAGGACAUAUGCUUU
apparent Kd [1]: 13.9 nM | apparent Kd [2]: 14.9 nM

UUAGGCGACCAGAAGGGUGACAUGAGGAUCACCCAUGUAGAUGUGUUCCCGCUUGGGAGCCGUCCACAGGAUAUGGUUGGUUAG
apparent Kd [3]: 35.7 nM | apparent Kd [4]: 16.8 nM

UUAUACAUUCGAGGAUAUCGGAGAGAAAUCUUUCGAGAAGGCGAUUCAUGAUGUAUUAUCCUGGACAUGAGGAUCACCCAUGUA
apparent Kd [3]: 96.8 nM | apparent Kd [4]: 76.9 nM

UUAUACAUUCGAGGAUAUCGGUGAGAAAUCUUUCGAGAAGGCGAUUCAUGAUGUAUUAUCCUGGACAUGAGGAUCACCCAUGUA
apparent Kd [3]: 148 nM | apparent Kd [4]: 92.5 nM

UUAUAUAGUGUGAGGAUAUGCUGGUCCUUGGAUCAGCAGAAGGCACAUGAGGAUCACCCAUGUAGUUUAUUUUU
apparent Kd [1]: 25.4 nM | apparent Kd [2]: 144 nM

UUAUGUAUUGUAGGAUAUCACAAGUUAUGUAUUAUAAUUGUAAUUUUGUAAUGAGAAGGACAUAUACAUGAGGAUCACCCAUGU
apparent Kd [1]: 18.9 nM | apparent Kd [2]: 14.9 nM

UUAUGUGUCGUAGGAUAUCAUUAGAUUUGUAAUUUAAUUGUAAUUUACAUAUGAGAAGGACGUAUACAUGAGGAUCACCCAUGU
apparent Kd [1]: 25.5 nM | apparent Kd [2]: 35.9 nM

UUAUUAAGUGUGAGGAUAUGCUGGUCCUUGGAUCAGCAGAAGGCACAUGAGGAUCACCCAUGUACAAUAUAUUA
apparent Kd [1]: 38.5 nM | apparent Kd [2]: 251 nM

UUAUUACAUGAGGAUCACCCAUGUGAGGAUAUCGAUGUAACUAGCAGCGUGCGGGACUCGAGAAGGCACUUGGA
apparent Kd [1]: 61.1 nM | apparent Kd [2]: 144 nM

UUAUUAUAUGUAGGAUAUGCAUAUUAUUAUUAUGCAGAAGGACAUGAGGAUCACCCAUGUAUAUUAUUAUUAUAUAUUGUAUAU
apparent Kd [1]: 27.8 nM | apparent Kd [2]: 43.2 nM

UUAUUAUAUGUAGGAUAUGCAUAUUAUUAUUGUGCAGAAGGACAUGAGGAUCACCCAUGUAUAUUAUUAGUAUAUAUUAUAUAU
apparent Kd [1]: 18.5 nM | apparent Kd [2]: 19.2 nM

UUAUUCUAUAUAGGAUAUUGAUGCAAUUUACCUCAAGAAGGAUAUACAUGAGGAUCACCCAUGUUGGAUAGGGUUAGUUUGUUU
apparent Kd [3]: 79.4 nM | apparent Kd [4]: 76.5 nM

UUAUUGGUAGUGAGGAUAUCGGUUUGAUAGAUAUUCGAGAAGGCACAUGAGGAUCACCCAUGUAAGAUUGGGAA
apparent Kd [1]: 201 nM | apparent Kd [2]: 196 nM

UUAUUGUGAGGAUAUCAGGUGUGCUAGCGUACUGGUACAUCUGAGAAGGCACAUGAGGAUCACCCAUGUUUCUU
apparent Kd [1]: 23.4 nM | apparent Kd [2]: 66.9 nM

UUAUUUUAAUGAGGAUAUAUACAACAUGAGGAUCACCCAUGUACCCAUGUAGUAGAAGGCAUAAUUUUUGAUAAUAACAUAACU
apparent Kd [3]: 49.5 nM | apparent Kd [4]: 31.6 nM

UUAUUUUUACAGAAGGUUUAAUACUAUGUAUGAGAAGGAUAUGUAACAUGAGGAUCACCCAUGUUUUAUUUAUAUGAGGUUCGU
apparent Kd [1]: 13.8 nM | apparent Kd [2]: 12.5 nM

UUCAAGUUGCGAGGAUAUCGUGUUAACAUGAGGAUCACCCAUGUAAAGGUUUAUUAAAUAAUCUUCGAGAAGGCGCUUAAUGUA
apparent Kd [3]: 24.1 nM | apparent Kd [4]: 20.8 nM

UUCAGCUCGUGAGGAUAUACAUGUGCUGGAAACAGCACUAUUAAAUUCACAUGAGGAUCACCCAUGUAGAAGGCACGAGCUGAG
apparent Kd [1]: 15.4 nM | apparent Kd [2]: 18.7 nM

UUCAUGUUGCGAGGAUAUCGUGUUAACAUGAGGAUCACCCAUGUAUAGGUUUAUUAAUUAGUUUUCGAGAAGGCGCUUUUAGUA
apparent Kd [3]: 215 nM | apparent Kd [4]: 158 nM

UUCCGGGUGCAGAAGGGAUAGGCCUAUUUUCGUGGUAUCCAAACCUUACAUGAGGAUCACCCAUGUCAGGAUAUGCCCACGGAA
apparent Kd [1]: 4.93 nM | apparent Kd [2]: 4.72 nM

UUCCUCACUUCUUUGACUCACAUGAGGAUCACCCAUGUAAUAUAGGAUAUGCAUUUUAUUUCUUUGCAGAAGGAUAUUAGUUUU
apparent Kd [1]: 44.8 nM | apparent Kd [2]: 141 nM
